Experimental data reported in ChEMBL document CHEMBL4765251, “Efficient identification of novel anti-glioma lead compounds by machine learning models” (Eur J Med Chem, 2020).
pEC50: −log10 of the molar value.

Key:
[1] = Selectivity index, ratio of CC50 for Wistar rat astrocytes to EC50 for human U87MG cells
Method in brief: (§1)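 Selectivity index is astrocyte CC50 divided by the glioma-line EC50, both from 72 h SRB assays. No index is given when astrocyte cytotoxicity could not be calculated at the highest concentration tested.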

U-251 = test: Antiproliferative activity against human U251MG cells assessed as cell growth inhibition measured after 72 hrs by SRB assay; type: functional, cell-based; conditions: U-251, 72 h
C6 = test: Antiproliferative activity against rat C6 cells assessed as cell growth inhibition measured after 72 hrs by SRB assay; type: functional, cell-based; conditions: C6, 72 h
[2] = Selectivity index, ratio of CC50 for Wistar rat astrocytes to EC50 for human U-251 MG cells; method in brief: as §1
U-87 MG = test: Antiproliferative activity against human U87MG cells assessed as cell growth inhibition measured after 72 hrs by SRB assay; type: functional, cell-based, U-87MG ATCC
Method in brief: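 U87MG human glioma cells grown in DMEM with 10% FBS at 37 °C, used up to 30 passages and treated at 40-50% confluence. Exposed to 0.1-100 µM for 72 h, with DMSO at most 0.1% final. TCA-fixed, stained with SRB, dye solubilized in Tris pH 10.5, read at 510 nm, expressed as % of DMSO controls. Mean ± SD of three independent assays.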

[3] = Selectivity index, ratio of CC50 for Wistar rat astrocytes to EC50 for rat C6 cells; method in brief: as §1
[4] = Cytotoxicity against Wistar rat astrocytes assessed as cell growth inhibition measured after 72 hrs by SRB assay; type: cell-based, Astrocyte
Method in brief: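 Primary astrocytes taken from the cortex of 2-day-old Wistar rats by mechanical dissociation, grown on poly-L-lysine in high-glucose DMEM and treated at 90% confluence (12-15 days). Exposed to 0.1-100 µM for 72 h, then SRB assay with absorbance read at 510 nm against DMSO controls. Mean ± SD of three independent assays.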

Astrocyte = test: Cytotoxicity against Wistar rat astrocytes assessed as cell growth inhibition at 100 uM measured after 72 hrs by SRB assay; type: cell-based
Rattus norvegicus = species: Rattus norvegicus; test: Inhibition of TrxR in rat liver assessed as reduction in TNB formation using DTNB and NADPH as substrate at 100 uM preincubated with enzyme for 15 mins followed by NADPH addition by absorbance based analysis; type: tissue-based
Method in brief: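 TrxR activity was measured at 37 °C in 100 mM potassium phosphate pH 7.0 with 2 mg/mL DTNB and 0.01 mg/mL enzyme. Enzyme was preincubated for 15 min with compound or DMSO, then the reaction was started with 0.2 mg/mL NADPH. TNB formation was followed at 412 nm (ε 13.6 mM-1 cm-1). Assays were run in duplicate, with enzyme-free blanks subtracted.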

Structure (SMILES) | Ratio CC50/EC50 [1] | pEC50 (U-251) | pEC50 (C6) | Ratio CC50/EC50 [2] | pEC50 (U-87 MG) | Ratio CC50/EC50 [3] | CC50 at 72 h [4] | Activity (Astrocyte) | inhibition (Rattus norvegicus)
O=C(/C=C/c1ccc([N+](=O)[O-])o1)c1ccc(N2CCCC2)cc1 | 1.8 | 4.44 | 4.79 | 1.8 | 4.45 | 4 | 65.8 µM | – | –
O=C(/C=C/c1ccc([N+](=O)[O-])o1)c1ccc(-n2ccnc2)cc1 | 3.4 | 4.65 | 5.46 | 2 | 4.87 | 12.9 | 45.3 µM | – | –
Cc1ccc(S(=O)(=O)CC(=O)c2cccc([N+](=O)[O-])c2)cc1 | – | < 4.30 | < 4.30 | – | – | – | – | Non-Toxic | –
CC(C)Oc1ccc(C(=O)NC(=S)Nc2cccc3ccccc23)cc1 | – | < 4.30 | < 4.30 | – | – | – | – | Non-Toxic | –
CC(C)(C)c1ccc(C(=O)/C=C/c2ccc([N+](=O)[O-])o2)cc1 | – | 4.35 | 4.54 | – | – | – | – | Non-Toxic | –
Cc1ccc(N2C(=O)CC(Sc3ncccc3C(=O)O)C2=O)cc1Cl (stereo not given) | – | < 4.30 | < 4.30 | – | – | – | – | Non-Toxic | –
O=C(/C=C/c1ccc([N+](=O)[O-])o1)c1ccc(-c2ccccc2)cc1 | – | 4.61 | 4.75 | – | – | – | – | Non-Toxic | –
O=C(CS(=O)(=O)c1ccccc1)c1cc2ccccc2o1 | – | < 4.30 | < 4.30 | – | – | – | – | Non-Toxic | –
O=C(/C=C/c1ccc([N+](=O)[O-])cc1)c1ccc(N2CCCCC2)cc1 | – | < 4.30 | < 4.30 | – | – | – | – | Non-Toxic | –
CCCCc1ccc(C(=O)/C=C/c2ccco2)cc1 | – | 5.19 | 5.08 | – | 4.91 | – | > 100 µM | – | 60.4%
O=C(/C=C/c1ccc([N+](=O)[O-])o1)c1ccc(I)cc1 | 13.1 | 4.90 | 5.68 | 5.4 | 5.28 | 32.5 | 68.2 µM | – | –
O=C(/C=C/c1ccc([N+](=O)[O-])o1)c1ccc(N2CCCCC2)cc1 | – | < 4.30 | 4.31 | – | – | – | – | Non-Toxic | –
Cc1nonc1C(=O)c1no[n+]([O-])c1C(=O)c1nonc1C | – | < 4.30 | < 4.30 | – | – | – | – | Non-Toxic | –
O=C(/C=C/c1ccc([N+](=O)[O-])o1)c1ccc(N2CCNCC2)cc1 | 9 | 4.78 | 5.82 | 2.6 | 5.31 | 29.5 | 44.3 µM | – | 0%
O=C(/C=C/c1ccc(Cl)s1)c1ccc(-n2ccnc2)cc1 | – | 4.45 | 4.84 | – | – | – | – | Non-Toxic | –
COc1ccc(/C=C/C(=O)c2cccc(Br)c2)cc1 | – | 4.49 | 4.65 | – | – | – | – | Non-Toxic | –
Cc1ccc(S(=O)(=O)/N=C/c2ccc(F)cc2)cc1 | – | < 4.30 | 4.31 | – | – | – | – | Non-Toxic | –
O=C(/C=C/c1cccc([N+](=O)[O-])c1)c1ccc(N2CCCCC2)cc1 | – | 4.69 | 4.49 | – | – | – | – | Non-Toxic | –

Structure (SMILES) | Ratio CC50/EC50 [1] | pEC50 (U-251) | pEC50 (C6) | Ratio CC50/EC50 [2] | pEC50 (U-87 MG) | Ratio CC50/EC50 [3] | CC50 at 72 h [4] | Activity (Astrocyte) | inhibition (Rattus norvegicus)
CC(C)(C)c1ccc(C(=O)/C=C/c2ccco2)cc1 | – | 4.79 | 4.73 | – | 4.49 | – | 88.7 µM | – | 3.6%
O=C(/C=C/c1ccco1)c1ccc(C2CCCCC2)cc1 | – | 4.58 | < 4.30 | – | – | – | – | Non-Toxic | –
Cc1no[n+]([O-])c1C(=O)c1no[n+]([O-])c1C(=O)c1no[n+]([O-])c1C | – | < 4.30 | < 4.30 | – | – | – | – | Non-Toxic | –
Cc1ccc(C(=O)/C=C/c2ccco2)cc1 | – | 4.63 | 5.11 | – | 4.72 | – | > 100 µM | – | –
O=C(/C=C/c1ccc([N+](=O)[O-])o1)c1ccc(C2CCCCC2)cc1 | 6 | 5.36 | 5.29 | 13 | 5.02 | 11.2 | 57.2 µM | – | –
COc1ccc(/C=C/C(=O)c2ccc(-c3ccccc3)cc2)cc1 | – | < 4.30 | < 4.30 | – | – | – | – | Non-Toxic | –
CCC(=O)Oc1cccc2ccc(/C=C/c3ccccc3[N+](=O)[O-])nc12 | 5.3 | 5.00 | 5.20 | 5.4 | 4.98 | 8.7 | 55.2 µM | – | –
CC(=O)c1ccc(NCCC(=O)c2cccs2)cc1 | – | < 4.30 | 4.33 | – | – | – | – | Non-Toxic | –
O=C(/C=C/c1ccc([N+](=O)[O-])o1)c1ccc(Br)cc1 | 6.7 | 4.67 | 5.57 | 3.9 | 4.90 | 31.6 | 85.4 µM | – | –
O=C(/C=C/c1ccc(Cl)s1)c1ccc(N2CCCCC2)cc1 | – | < 4.30 | 4.44 | – | – | – | – | Non-Toxic | –
Cc1ccc(S(=O)(=O)CC(=O)c2ccc(Cl)cc2Cl)cc1 | – | < 4.30 | < 4.30 | – | – | – | – | Non-Toxic | –
CSc1ccc(C(=O)/C=C/c2ccco2)cc1 | – | 4.62 | 4.84 | – | 4.35 | – | 98 µM | – | –
CSc1ccc(C(=O)/C=C/c2ccc([N+](=O)[O-])o2)cc1 | 7.3 | 4.85 | 5.80 | 2 | 5.41 | 17.7 | 28.4 µM | – | 56.4%
COc1ccc(/C=C/C(=O)c2cccc(I)c2)cc1 | >7.5 | 4.67 | 4.84 | >4.7 | 4.87 | >6.8 | > 100 µM | – | –
O=C(/C=C/c1ccco1)c1ccc(N2CCOCC2)cc1 | – | < 4.30 | 4.63 | – | – | – | – | Non-Toxic | –
O=C(/C=C/c1ccc([N+](=O)[O-])s1)c1ccc(-n2ccnc2)cc1 | 4 | 5.03 | 5.72 | 4.3 | 5.00 | 21.3 | 40.4 µM | – | –
C[N+](=O)c1ccc(/C=C/C(=O)c2ccc(N3CCOCC3)cc2)o1 | 7.7 | 4.42 | 5.18 | 2 | 5.01 | 11.5 | 75.8 µM | – | –
CN(C)c1ccc(/C=C/C(=O)c2ccc(-c3ccccc3)cc2)cc1 | – | < 4.30 | 4.31 | – | – | – | – | Non-Toxic | –
